# Laboratory results from ChEMBL document CHEMBL4393666, “Synthesis and Anti-HCV Activities of 4'-Fluoro-2'-Substituted Uridine Triphosphates and Nucleotide Prodrugs: Discovery of 4'-Fluoro-2'- C-methyluridine 5'-Phosphoramidate Prodrug (AL-335) for the Treatment of Hepatitis C Infection” (J Med Chem, 2019).
# Legend:
# DNA polymerase beta = DNA polymerase beta (Homo sapiens, UniProt P06746); assay: Inhibition of human DNA polymerase-beta assessed as reduction in [3H]dTTP incorporation in to activated calf thymus DNA substrate at 100 uM by scintillation counting method relative to control; details: human DNA polymerase-beta enzyme, probe [3H]dTTP
# [1] = target: DNA-directed RNA polymerase, mitochondrial (Homo sapiens, UniProt O00411); assay: Inhibition of human mitochondrial DNA-dependent RNA polymerase activity at 100 uM using 33P-RNA/DNA primer/template by phosphor-imaging analysis
# [2] = Inhibition of RNA polymerase 2 in human HeLa cell nuclear extract assessed as reduction in RNA transcription by PAGE analysis; type: cell-based
# Procedure, shortened: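 In vitro transcription by RNA polymerase II in HeLa cell nuclear extract; RNA products resolved on 6% TBE-urea polyacrylamide gels.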
# DNA polymerase gamma = target: T1, DNA polymerase gamma (Homo sapiens, UniProt P54098); assay: Inhibition of human DNA polymerase-gamma assessed as reduction in [3H]dTTP incorporation in to activated calf thymus DNA substrate at 100 uM by scintillation counting method relative to control; details: human DNA polymerase-gamma enzyme, probe [3H]dTTP
# T1 sequence (P54098 whole entry): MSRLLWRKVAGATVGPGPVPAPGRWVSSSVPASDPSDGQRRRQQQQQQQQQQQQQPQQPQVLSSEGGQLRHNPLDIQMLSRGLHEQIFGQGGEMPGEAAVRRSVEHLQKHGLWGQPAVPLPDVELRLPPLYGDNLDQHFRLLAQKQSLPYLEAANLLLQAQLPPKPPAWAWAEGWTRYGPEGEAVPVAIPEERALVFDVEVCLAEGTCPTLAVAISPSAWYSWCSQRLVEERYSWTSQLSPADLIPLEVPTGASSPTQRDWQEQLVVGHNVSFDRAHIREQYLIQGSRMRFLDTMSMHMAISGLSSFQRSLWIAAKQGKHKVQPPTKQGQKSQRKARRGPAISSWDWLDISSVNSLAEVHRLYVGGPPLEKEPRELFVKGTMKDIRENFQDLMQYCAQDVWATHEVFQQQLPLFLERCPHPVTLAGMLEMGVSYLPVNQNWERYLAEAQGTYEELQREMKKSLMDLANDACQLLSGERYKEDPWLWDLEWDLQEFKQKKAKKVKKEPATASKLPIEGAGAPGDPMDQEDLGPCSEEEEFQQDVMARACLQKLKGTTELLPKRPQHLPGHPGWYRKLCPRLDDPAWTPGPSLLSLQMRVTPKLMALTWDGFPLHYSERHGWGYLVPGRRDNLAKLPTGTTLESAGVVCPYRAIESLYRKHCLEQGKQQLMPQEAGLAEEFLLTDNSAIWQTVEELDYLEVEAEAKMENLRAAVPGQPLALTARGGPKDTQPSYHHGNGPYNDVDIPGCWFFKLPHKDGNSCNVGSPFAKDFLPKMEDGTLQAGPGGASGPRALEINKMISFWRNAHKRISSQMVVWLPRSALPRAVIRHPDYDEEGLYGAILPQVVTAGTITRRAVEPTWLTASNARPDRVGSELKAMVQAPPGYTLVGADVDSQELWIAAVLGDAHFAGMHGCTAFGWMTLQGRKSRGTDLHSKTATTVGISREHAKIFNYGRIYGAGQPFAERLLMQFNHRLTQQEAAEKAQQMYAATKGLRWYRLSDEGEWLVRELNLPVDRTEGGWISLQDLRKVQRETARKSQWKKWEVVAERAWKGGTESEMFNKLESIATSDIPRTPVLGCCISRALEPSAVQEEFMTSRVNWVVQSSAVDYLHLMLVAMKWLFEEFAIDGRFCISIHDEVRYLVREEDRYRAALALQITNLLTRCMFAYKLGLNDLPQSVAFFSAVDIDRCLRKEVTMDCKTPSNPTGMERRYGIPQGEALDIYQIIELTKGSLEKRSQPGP
# DNA polymerase alpha = target: T2, DNA polymerase alpha (Homo sapiens, UniProt P09884); assay: Inhibition of human DNA polymerase-alpha assessed as reduction in [3H]dTTP incorporation in to activated calf thymus DNA substrate at 100 uM by scintillation counting method relative to control; details: human DNA polymerase-alpha enzyme, probe [3H]dTTP
# T2 sequence (P09884 whole entry): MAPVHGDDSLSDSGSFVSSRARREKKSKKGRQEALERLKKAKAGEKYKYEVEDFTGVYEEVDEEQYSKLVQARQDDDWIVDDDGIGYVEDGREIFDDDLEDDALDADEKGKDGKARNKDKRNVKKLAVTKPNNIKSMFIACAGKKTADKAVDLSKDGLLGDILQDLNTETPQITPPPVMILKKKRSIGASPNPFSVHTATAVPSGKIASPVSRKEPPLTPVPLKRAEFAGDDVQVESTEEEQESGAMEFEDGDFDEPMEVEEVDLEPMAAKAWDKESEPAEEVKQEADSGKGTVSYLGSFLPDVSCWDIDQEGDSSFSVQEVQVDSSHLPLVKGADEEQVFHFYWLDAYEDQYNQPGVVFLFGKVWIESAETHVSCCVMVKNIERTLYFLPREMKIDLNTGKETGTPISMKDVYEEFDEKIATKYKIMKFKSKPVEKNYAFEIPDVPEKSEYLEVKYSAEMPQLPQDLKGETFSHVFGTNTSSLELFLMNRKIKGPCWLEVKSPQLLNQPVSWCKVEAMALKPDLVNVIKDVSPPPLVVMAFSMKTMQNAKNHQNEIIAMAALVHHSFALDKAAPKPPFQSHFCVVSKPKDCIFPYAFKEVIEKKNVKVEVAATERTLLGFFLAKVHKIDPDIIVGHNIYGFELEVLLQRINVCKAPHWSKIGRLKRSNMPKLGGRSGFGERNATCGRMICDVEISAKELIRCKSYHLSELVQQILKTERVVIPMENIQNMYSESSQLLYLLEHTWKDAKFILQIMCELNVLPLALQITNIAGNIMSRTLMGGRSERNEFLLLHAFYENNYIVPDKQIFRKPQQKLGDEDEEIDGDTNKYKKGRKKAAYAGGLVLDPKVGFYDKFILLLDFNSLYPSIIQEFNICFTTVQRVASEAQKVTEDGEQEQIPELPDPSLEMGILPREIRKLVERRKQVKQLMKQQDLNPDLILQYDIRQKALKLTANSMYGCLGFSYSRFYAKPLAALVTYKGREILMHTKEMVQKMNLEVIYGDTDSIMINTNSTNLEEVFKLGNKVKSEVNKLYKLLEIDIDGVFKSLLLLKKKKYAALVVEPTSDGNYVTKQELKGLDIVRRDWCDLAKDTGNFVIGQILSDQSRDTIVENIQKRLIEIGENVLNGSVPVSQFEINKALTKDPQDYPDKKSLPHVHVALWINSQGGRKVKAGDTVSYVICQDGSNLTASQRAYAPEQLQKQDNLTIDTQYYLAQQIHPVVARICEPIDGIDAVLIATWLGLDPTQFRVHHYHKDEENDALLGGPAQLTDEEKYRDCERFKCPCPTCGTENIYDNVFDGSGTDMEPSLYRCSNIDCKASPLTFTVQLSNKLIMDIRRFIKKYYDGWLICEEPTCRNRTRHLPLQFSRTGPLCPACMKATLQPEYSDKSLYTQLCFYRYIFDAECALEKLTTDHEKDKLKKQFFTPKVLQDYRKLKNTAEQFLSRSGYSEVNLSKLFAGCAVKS
# [3] = target: RNA-directed RNA polymerase (Hepacivirus hominis, UniProt O39930); assay: Inhibition of HCV NS5B RNA-dependent RNA polymerase activity assessed as reduction in radiolabeled-CTP incorporation into RNA using cIRES template measured after 2 hrs by microscintillation counting method
# RNA-directed RNA polymerase, sequence (O39930 whole entry): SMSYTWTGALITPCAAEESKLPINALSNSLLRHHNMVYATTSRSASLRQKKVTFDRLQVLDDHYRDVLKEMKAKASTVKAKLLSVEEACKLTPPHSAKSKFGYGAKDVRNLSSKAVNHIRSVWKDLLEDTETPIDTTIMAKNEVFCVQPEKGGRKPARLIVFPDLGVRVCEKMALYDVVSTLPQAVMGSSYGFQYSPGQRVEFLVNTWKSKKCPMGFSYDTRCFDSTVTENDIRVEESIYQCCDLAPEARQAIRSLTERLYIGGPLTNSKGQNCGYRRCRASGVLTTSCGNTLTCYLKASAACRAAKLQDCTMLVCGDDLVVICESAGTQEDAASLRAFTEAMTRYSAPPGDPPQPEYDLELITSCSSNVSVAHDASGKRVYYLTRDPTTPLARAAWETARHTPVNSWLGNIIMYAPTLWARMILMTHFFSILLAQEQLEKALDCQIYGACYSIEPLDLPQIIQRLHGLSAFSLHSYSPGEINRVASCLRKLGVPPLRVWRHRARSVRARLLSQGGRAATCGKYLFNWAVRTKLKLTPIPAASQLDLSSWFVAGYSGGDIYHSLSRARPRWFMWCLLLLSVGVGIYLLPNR
# DNA-directed RNA polymerase, mitochondrial, sequence (O00411 whole entry): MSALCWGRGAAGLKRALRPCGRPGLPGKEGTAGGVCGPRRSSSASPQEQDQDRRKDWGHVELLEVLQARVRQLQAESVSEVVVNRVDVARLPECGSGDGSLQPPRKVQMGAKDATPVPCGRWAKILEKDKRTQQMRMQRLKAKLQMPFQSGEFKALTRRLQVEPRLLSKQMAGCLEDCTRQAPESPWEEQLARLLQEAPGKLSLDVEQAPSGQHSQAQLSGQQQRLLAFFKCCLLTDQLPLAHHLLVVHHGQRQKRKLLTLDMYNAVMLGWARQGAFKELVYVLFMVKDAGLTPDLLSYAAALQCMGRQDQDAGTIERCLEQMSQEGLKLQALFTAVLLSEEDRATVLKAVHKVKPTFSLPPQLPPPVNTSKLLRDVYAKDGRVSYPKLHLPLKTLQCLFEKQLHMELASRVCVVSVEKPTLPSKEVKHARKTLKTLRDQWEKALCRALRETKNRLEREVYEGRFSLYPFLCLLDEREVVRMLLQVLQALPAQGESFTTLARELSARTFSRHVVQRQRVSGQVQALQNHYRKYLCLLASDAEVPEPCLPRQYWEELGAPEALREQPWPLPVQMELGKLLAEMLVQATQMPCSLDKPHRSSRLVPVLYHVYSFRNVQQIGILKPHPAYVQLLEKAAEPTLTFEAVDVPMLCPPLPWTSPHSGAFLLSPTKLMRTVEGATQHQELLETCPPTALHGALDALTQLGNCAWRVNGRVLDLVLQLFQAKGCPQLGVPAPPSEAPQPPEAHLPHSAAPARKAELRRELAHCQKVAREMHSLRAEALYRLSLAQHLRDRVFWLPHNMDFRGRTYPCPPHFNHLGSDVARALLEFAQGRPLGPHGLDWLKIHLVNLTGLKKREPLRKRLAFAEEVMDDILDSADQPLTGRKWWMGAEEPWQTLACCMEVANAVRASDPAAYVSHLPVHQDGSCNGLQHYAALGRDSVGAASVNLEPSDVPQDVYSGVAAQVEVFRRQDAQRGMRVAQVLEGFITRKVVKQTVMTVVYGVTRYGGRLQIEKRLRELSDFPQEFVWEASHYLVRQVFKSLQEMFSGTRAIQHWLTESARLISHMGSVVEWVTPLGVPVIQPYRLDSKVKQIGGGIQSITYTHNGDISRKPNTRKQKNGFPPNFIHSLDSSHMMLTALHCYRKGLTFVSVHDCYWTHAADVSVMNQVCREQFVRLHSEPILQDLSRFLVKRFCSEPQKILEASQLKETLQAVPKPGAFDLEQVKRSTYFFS
Compound,inhibition at 100 µM (DNA polymerase beta),inhibition (INH) [1],IC50 [2],inhibition at 100 µM (DNA polymerase gamma),inhibition at 100 µM (DNA polymerase alpha),IC50 [3]
C[C@@]1(O)[C@H](O)[C@@H](COP(=O)(O)OP(=O)(O)OP(=O)(O)O)O[C@H]1n1ccc(=O)[nH]c1=O,-0.008%,Active,> 100 µM,14.6%,22.4%,
C[C@@]1(F)[C@H](O)[C@@H](COP(=O)(O)OP(=O)(O)OP(=O)(O)O)O[C@H]1n1ccc(=O)[nH]c1=O [GS-461203],14%,,> 100 µM,9.2%,58.2%,
O=c1ccn([C@@H]2O[C@](F)(COP(=O)(O)OP(=O)(O)OP(=O)(O)O)[C@@H](O)[C@]2(F)Cl)c(=O)[nH]1,18.1%,,,7.9%,75.8%,0.19 µM

# Next, values leading:
inhibition at 100 µM (DNA polymerase beta),inhibition (INH) [1],IC50 [2],inhibition at 100 µM (DNA polymerase gamma),inhibition at 100 µM (DNA polymerase alpha),IC50 [3],Compound
22.6%,Active,> 100 µM,9.5%,34.5%,,C[C@@]1(Cl)[C@H](O)[C@@H](COP(=O)(O)OP(=O)(O)OP(=O)(O)O)O[C@H]1n1ccc(=O)[nH]c1=O [4A-TP]
15.2%,,> 100 µM,-10%,40.9%,0.86 µM,C[C@]1(F)[C@H](n2ccc(=O)[nH]c2=O)O[C@](F)(COP(=O)(O)OP(=O)(O)OP(=O)(O)O)[C@H]1O
